GASC1 inh: inhibitors of human demethylase GASC-1 KDM4C; Q9H3R0; GST-KDM4C 2-372, H3K9me3 peptide, LANCE TR-FRET; inhibition, % at 12.5 µM; 96,000 compounds, 0.15% hits; AID 720574;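 active means mean replicate inhibition above about 25%, with at least 55% of replicates also reaching it, limit read from the data, passing the limit was not always enough; inconclusive means only one of those two conditions met; inactive means neither condition met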
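System – N-terminal GST-fused human GASC-1 (KDM4C) fragment, residues 2-372 · Input – enzyme final amount 10 nM · Technique – LANCE TR-FRET, Eu antibody, ULight-streptavidin, EDTA, ex 340 nm, em 618/671 nm · Medium – HEPES buffer, pH 7.5, plus ascorbate · Incubation – enzyme reaction 30 min, then detection 60 min, both room temperature · Reagent – H3K9me3 peptide with Fe(II)/2OG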
IDH1 R132H inh: IDH1 R132H (human) inhibition; O75874; IDH1 R132H reductase, diaphorase/resazurin fluorescence, 60 min; inhibition, % at 10 µM; 70,000 compounds, 0.18% hits; in the data active means inhibition above about 34%; inconclusive means no clear call, values can overlap the other calls; inactive means below about 11%;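 further: 0% = DMSO and 100% = no enzyme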
Target sequence (O75874 whole entry R132H): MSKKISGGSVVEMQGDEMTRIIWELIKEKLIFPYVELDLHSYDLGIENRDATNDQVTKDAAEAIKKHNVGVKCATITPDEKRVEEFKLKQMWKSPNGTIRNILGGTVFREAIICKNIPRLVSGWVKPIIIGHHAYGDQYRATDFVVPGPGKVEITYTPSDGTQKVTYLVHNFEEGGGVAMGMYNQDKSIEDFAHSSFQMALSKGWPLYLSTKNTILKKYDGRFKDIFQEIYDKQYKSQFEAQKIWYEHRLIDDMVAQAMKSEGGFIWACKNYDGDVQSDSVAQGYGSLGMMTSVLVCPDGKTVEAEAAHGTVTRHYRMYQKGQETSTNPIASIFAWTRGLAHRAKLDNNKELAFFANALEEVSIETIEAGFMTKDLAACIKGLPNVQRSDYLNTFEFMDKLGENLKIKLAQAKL
T cruzi growth-1: T. cruzi proliferation inhibition. T. cruzi beta-gal in NIH3T3, GalScreen luminescence, 90 h. inhibition, % at 8.34 µM. 77,000 compounds, 5.9% hits;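 active means mean inhibition above about 93%, with at least 55% of replicates each passing it, limit read from the data, passing the limit was not always enough; inconclusive means only one of those two conditions holds; inactive means neither condition holds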
T cruzi growth-2: Trypanosoma cruzi proliferation inhibition. shares compounds with T cruzi growth-1. T. cruzi beta-gal in NIH3T3, GalScreen luminescence, 90 h. inhibition, % at 8.35 µM. 5,600 compounds, 72% hits. AID 651739;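 active means mean replicate inhibition above about 95% and at least 55% of replicates individually reaching it, limit read from the data; inconclusive means only one of the two criteria is met; inactive means neither criterion is met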
T cruzi growth-3: Trypanosoma cruzi proliferation inhibition | shares compounds with T cruzi growth-1 | T. cruzi beta-gal in NIH3T3, GalScreen luminescence, 90 h | inhibition, % at 2.09 µM | 5,600 compounds, 21% hits | AID 651740;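 active means mean inhibition above about 95%, with at least 55% of replicates also reaching it, limit read from the data; inconclusive means meets just one of the two conditions; inactive means meets neither condition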;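 further: plate controls were neutral control median for no effect and positive control median for full effect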
3T3 cytotox: cytotoxicity in mouse NIH/3T3 fibroblasts | shares compounds with T cruzi growth-1 | NIH/3T3 viability, CellTiter-Glo ATP luminescence, 90 h | cytotoxicity (signal decrease), % at 8.35 µM | 5,600 compounds, 14% hits;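 active means mean signal decrease across replicates above about 35% based on untreated-well scatter, with enough replicates individually passing, limit read from the data; inconclusive means no rule stated though some were filed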;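 further: 0% = median of neutral control wells and 100% = median of positive control wells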
3T3 cytotox 2: cytotoxicity in mouse NIH/3T3 fibroblasts | AID 651744 | 5,600 compounds, 56% hits | inhibition, % at 24.9 µM | NIH/3T3 viability, CellTiter-Glo ATP luminescence, 90 h | shares compounds with T cruzi growth-1;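 active means mean loss of cell viability signal at or above a set limit, and enough replicates individually reaching it; inconclusive means meets only the mean limit or only the replicate share; inactive means meets neither condition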;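 further: 0% = median of neutral control wells and 100% = median of positive control wells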
Active calls of the source: *; ! = a repeat was not active. This excerpt belongs to a sample that is enriched for hits.

CC(=O)NCCCN(CCCCN(CCCNC(=O)/C=C/c1ccc(O)cc1)C(C)=O)C(=O)/C=C/c1ccc(O)cc1 was read as IDH1 R132H inh 0.
For CCS(=O)(=O)N1CCCCN2[C@@H](CO)[C@H](c3ccc(-c4ccccc4F)cc3)[C@@H]2C1 the results were GASC1 inh 0, T cruzi growth-1 inconclusive, T cruzi growth-2 104*, T cruzi growth-3 51, 3T3 cytotox 17 and 3T3 cytotox 2 42*.
O=C(C[C@H]1C=C[C@@H](NC(=O)Nc2cc(F)ccc2F)[C@@H](CO)O1)Nc1ccc(-c2ccccc2)cc1 was read as GASC1 inh 4.
`N#Cc1cccc(-c2ccc([C@@H]3[C@@H](CO)N4CCCCN(Cc5ccccc5F)C[C@H]34)cc2)c1` gave GASC1 inh 1 and T cruzi growth-1 58.
For O=C(C1CC1)N1CCCCN2[C@H](CO)[C@H](c3ccc(C#CC4CC4)cc3)[C@@H]2C1 the results were T cruzi growth-1 46.
C[C@H]1CN([C@@H](C)CO)S(=O)(=O)c2ccc(/C=C/c3ccccc3)cc2O[C@H]1CN(C)C(=O)NC1CCCC1 was read as GASC1 inh -2, T cruzi growth-1 102*, T cruzi growth-2 99*, T cruzi growth-3 73, 3T3 cytotox 34 and 3T3 cytotox 2 102*.
For O=C(c1ccccc1)c1ccc(OCC(O)Cn2cnc3ccccc32)cc1 (stereo unspecified) the results were IDH1 R132H inh 5.
For Cc1ccc(-c2ccc3c(c2)O[C@@H](CN(C)Cc2cccnc2)[C@H](C)CN([C@@H](C)CO)S3(=O)=O)cc1 the results were GASC1 inh -2, T cruzi growth-1 117*, T cruzi growth-2 98*, T cruzi growth-3 96*, 3T3 cytotox 51* and 3T3 cytotox 2 100*.
For O=C(C[C@H]1CC[C@H]2[C@@H](COC[C@H](O)CN2Cc2cccc(C(F)(F)F)c2)O1)NCc1ccccc1 the results were GASC1 inh 0 and T cruzi growth-1 24.
`Cc1nc(SCC(N)=O)c2c(C)c(C)sc2n1` gave IDH1 R132H inh 0.
CN(C)CC#Cc1ccc([C@@H]2[C@@H](CO)N3CCCCN(C(=O)Nc4ccccc4F)C[C@H]23)cc1 was read as GASC1 inh 4 and T cruzi growth-1 -11.
COC(=O)C[C@H]1CC[C@H]2[C@H](COc3ccc(NC(=O)Nc4cccc(Cl)c4)cc3C(=O)N2C)O1 was read as GASC1 inh -1, T cruzi growth-1 101*, T cruzi growth-2 103*, T cruzi growth-3 inconclusive, 3T3 cytotox inconclusive and 3T3 cytotox 2 46*.
Screening OC[C@@H]1[C@H](c2ccc(C#Cc3ccccc3F)cc2)[C@@H]2CN(CC3CCOCC3)CCCCN12 returned GASC1 inh 0, T cruzi growth-1 105*, T cruzi growth-2 114*, T cruzi growth-3 59, 3T3 cytotox inconclusive and 3T3 cytotox 2 105*.
Screening COc1cccc(NC(=O)Cn2cnc3ccccc3c2=O)c1 returned IDH1 R132H inh 0.
`C[C@@H]1CN([C@@H](C)CO)C(=O)CCCn2cc(nn2)CO[C@H]1CN(C)S(=O)(=O)c1ccc2ccccc2c1` gave GASC1 inh -1, T cruzi growth-1 125*!, T cruzi growth-2 55, T cruzi growth-3 1, 3T3 cytotox -6 and 3T3 cytotox 2 6.
`O=C(NO)c1cccc(C(=O)N/N=C/c2cc(O)ccc2O)c1` gave IDH1 R132H inh 10.
Screening C[C@@H]1CN([C@@H](C)CO)S(=O)(=O)c2ccc(C#Cc3ccc(F)cc3)cc2O[C@H]1CN(C)C returned GASC1 inh -4, IDH1 R132H inh -2 and T cruzi growth-1 -46.
C[C@H](O)C#Cc1ccc2c(c1)O[C@H](CN(C)C(=O)Nc1ccccc1)[C@@H](C)CN([C@@H](C)CO)S2(=O)=O was read as T cruzi growth-1 70.
OC[C@@H]1[C@H](c2ccc(-c3ccc(F)cc3)cc2)[C@@H]2CN(Cc3cccnc3)CCCCN12 was read as GASC1 inh 0, T cruzi growth-1 123*, T cruzi growth-2 106*, T cruzi growth-3 66, 3T3 cytotox 28 and 3T3 cytotox 2 95*.
`C[C@H](CO)N1C[C@H](C)[C@@H](CN(C)C(=O)C2CCCCC2)Oc2cc(C3=CCCCC3)ccc2S1(=O)=O` gave GASC1 inh -2, T cruzi growth-1 113*, T cruzi growth-2 110*, T cruzi growth-3 48, 3T3 cytotox 5 and 3T3 cytotox 2 105*.
`O=C(C1CCCC1)N1CCCCN2[C@H](C1)[C@H](c1ccc(-c3cccc(F)c3)cc1)[C@@H]2CO` gave T cruzi growth-1 88.
Screening C[C@H]1CN([C@@H](C)CO)C(=O)CCCn2nncc2CO[C@H]1CN(C)S(=O)(=O)c1cccc(F)c1 returned GASC1 inh 0 and T cruzi growth-1 -26.
`C[C@@H]1CCCCO[C@H](CN(C)C(=O)c2ccncc2)[C@@H](C)CN([C@@H](C)CO)C(=O)c2cc(NC(=O)c3ccncc3)ccc2O1` gave GASC1 inh 1, IDH1 R132H inh 1, T cruzi growth-1 101*, T cruzi growth-2 -14, T cruzi growth-3 -24, 3T3 cytotox 12 and 3T3 cytotox 2 8.
CN(C)C(=O)c1ccc(-c2ccc([C@@H]3[C@@H](CO)N4CCCCN(C(=O)C5CCC5)C[C@H]34)cc2)cc1 was read as T cruzi growth-1 49.
Screening Cc1cc(SCC(=O)Nc2ccc(SC(F)F)cc2)nc2ccccc12 returned IDH1 R132H inh 0.
Screening COc1ccc(CNC(=O)C[C@H]2C[C@@H]3c4cc(N(C)C)ccc4O[C@@H]3[C@@H](CO)O2)cc1 returned GASC1 inh 19.
`C[C@H]1CN([C@@H](C)CO)S(=O)(=O)c2ccc(/C=C/c3ccccc3)cc2O[C@H]1CN(C)CC1CC1` gave GASC1 inh -4, IDH1 R132H inh -1, T cruzi growth-1 103*, T cruzi growth-2 106*, T cruzi growth-3 74, 3T3 cytotox 33 and 3T3 cytotox 2 105*.
For N#C[C@H]1[C@H](c2ccc(-c3cccc(F)c3)cc2)[C@H](CO)N1C(=O)NC1CCCC1 the results were GASC1 inh 1 and T cruzi growth-1 86.

Screens deposited in PubChem by Broad Institute.
